In ChEMBL document CHEMBL4321803 (J Med Chem, 2019):
Calls of active or inactive are those of the source. The calls are words filed in the database; no cut-off is given here.

Legend:
Beta-lactamase OXA-10 = Beta-lactamase OXA-10 (Pseudomonas aeruginosa, UniProt P14489); assay: Inhibition of Pseudomonas aeruginosa class D serine beta-lactamase OXA-10 expressed in Escherichia coli BL21(DE3) cells assessed as reduction in breakdown of cephalosporin FC-5 in presence of aqueous sodium bicarbonate after 10 to 300 mins by fluorescence method
[1] = Inhibition of bacterial class B1 metallo beta-lactamase VIM-1 assessed as reduction in breakdown of cephalosporin FC-5 after 10 mins by fluorescence method; parameters: species or system Bacteria
Summary of the method: (§1)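 Enzyme levels: L1 50 pM, IMP-1 20 pM, NDM-1 20 pM, VIM-1 100 pM, VIM-2 500 pM. Inhibitor pre-incubated with enzyme 10 min. Four-parameter fit for IC50.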

[2] = Inhibition of Aeromonas hydrophila class B2 metallo beta-lactamse CphA assessed as reduction in meropenem hydrolysis after 10 mins by UV absorbance method
[3] = Inhibition of recombinant bacterial class B1 metallo beta-lactamase IMP-1 expressed in Escherichia coli assessed as reduction in breakdown of cephalosporin FC-5 preincubated for 10 mins followed by cephalosporin FC-5 addition by fluorescence method; parameters: species or system Bacteria
Summary of the method: (§2)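 Enzyme levels: L1 50 pM, IMP-1 20 pM, NDM-1 20 pM, VIM-1 100 pM, VIM-2 500 pM. Inhibitor pre-incubated with enzyme 10 min. Initial rates by fluorescence (ex 380/em 460 nm). Four-parameter fit for IC50.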

[4] = Inhibition of recombinant bacterial class B1 metallo beta-lactamase NDM-1 expressed in Escherichia coli assessed as reduction in breakdown of cephalosporin FC-5 preincubated for 10 mins followed by cephalosporin FC-5 addition by fluorescence method; parameters: species or system Bacteria; summary of the method: as §2
[5] = Inhibition of Pseudomonas aeruginosa PAO1 class C serine beta-lactamase N-terminal His- tagged AmpC expressed in Escherichia coli BL21(DE3) cells assessed as reduction in breakdown of cephalosporin FC-5 preincubated for 10 to 300 mins followed by cephalosporin FC-5 addition by fluorescence method
[6] = Inhibition of Klebsiella pneumoniae class D serine beta-lactamase N-terminal His-tagged OXA-48 expressed in Escherichia coli BL21(DE3) cells assessed as reduction in breakdown of cephalosporin FC-5 in presence of aqueous sodium bicarbonate after 10 to 300 mins by fluorescence method
[7] = Inhibition of bacterial class B1 metallo beta-lactamase IMP-1 assessed as reduction in breakdown of cephalosporin FC-5 after 10 mins by fluorescence method; parameters: species or system Bacteria; summary of the method: as §2
[8] = Inhibition of bacterial class B1 metallo beta-lactamase NDM-1 assessed as reduction in breakdown of cephalosporin FC-5 after 10 mins by fluorescence method; parameters: species or system Bacteria; summary of the method: as §1
[9] = Inhibition of bacterial class B1 metallo beta-lactamse VIM-2 assessed as reduction in breakdown of cephalosporin FC-5 after 10 mins by fluorescence method; parameters: species or system Bacteria; summary of the method: as §2
[10] = Inhibition of Stenotrophomonas maltophilia class B3 metallo beta-lactamse L1 assessed as reduction in breakdown of cephalosporin FC-5 after 10 mins by fluorescence method; summary of the method: as §2
[11] = Inhibition of Pseudomonas aeruginosa class C serine beta-lactamase AmpC assessed as reduction in breakdown of cephalosporin FC-5 after 10 mins by fluorescence method
Summary of the method: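 AmpC at 500 pM was pre-incubated with inhibitor for 10 min at room temperature in phosphate buffer, pH 7.4, with 0.01% (v/v) Triton X-100, then given 5 μM FC5. Initial hydrolysis rates were read by fluorescence (ex 380 nm, em 460 nm), and IC50 was taken from a four-parameter log(inhibitor) vs response fit.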

[12] = Inhibition of bacterial class D serine beta-lactamase OXA-10 assessed as reduction in breakdown of cephalosporin FC-5 after 10 mins by fluorescence method; parameters: species or system Bacteria
Summary of the method: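 Run in SBL buffer (phosphate pH 7.4, 0.01% v/v Triton X-100) at room temperature with 5 μM FC5. Enzyme levels: OXA-10 250 pM, OXA-48 12.5 nM. Enzyme pre-incubated with inhibitor 10 min. Initial rates by fluorescence (ex 380/em 460 nm). IC50 from a four-parameter log(inhibitor) fit.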

[13] = Inhibition of bacterial class D serine beta-lactamase OXA-10 assessed as reduction in breakdown of cephalosporin FC-5 in presence of aqueous sodium bicarbonate after 10 mins by fluorescence method; parameters: species or system Bacteria
Summary of the method: (§3)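 SBL buffer (phosphate pH 7.4, 0.01% v/v Triton X-100) supplemented with 100 mM NaHCO3, room temperature, FC5 5 μM. Enzyme levels: OXA-10 250 pM, OXA-48 12.5 nM. Inhibitor pre-incubated with enzyme 10 min. Initial rates by fluorescence at 380/460 nm. IC50 from a four-parameter fit.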

[14] = Inhibition of bacterial class D serine beta-lactamase OXA-48 assessed as reduction in breakdown of cephalosporin FC-5 in presence of aqueous sodium bicarbonate after 10 mins by fluorescence method; parameters: species or system Bacteria; summary of the method: as §3
[15] = Inhibition of bacterial class D serine beta-lactamase OXA-48 assessed as reduction in breakdown of cephalosporin FC-5 after 10 mins by fluorescence method; parameters: species or system Bacteria
Summary of the method: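 Run in SBL buffer (phosphate pH 7.4, 0.01% v/v Triton X-100) at room temperature with 5 μM FC5. Enzyme pre-incubated with inhibitor 10 min. IC50 from a four-parameter log(inhibitor) fit.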

Bacteria = assay: Reversible inhibition of bacterial class B1 metallo beta-lactamase NDM-1 assessed as reduction in breakdown of cephalosporin FC-5 after 15 to 180 mins by fluorescence method
Escherichia coli [16] = assay: Inhibition of metallo beta-lactamase NDM-1 in Escherichia coli S117 assessed as potentiation of cefepime-induced antibacterial activity by measuring cefepime MIC at 10 ug/ml by agar dilution method (Rvb > 64 ug/ml)
Summary of the method: (§4)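 Agar dilution MIC of meropenem or cefepime combined with the inhibitor, against NDM-1-producing clinical isolates of E. coli and K. pneumoniae. Interpreted per EUCAST/CLSI guidelines. Reference strain MICs within ±1 log2 dilution of reference values.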

Escherichia coli [17] = assay: Inhibition of metallo beta-lactamase NDM-1 in Escherichia coli IR57 assessed as potentiation of cefepime-induced antibacterial activity by measuring cefepime MIC at 10 ug/ml by agar dilution method (Rvb > 64 ug/ml); summary of the method: as §4
[18] = target: Metallo-beta-lactamase type 2 (Klebsiella pneumoniae) (UniProt C7C422); assay: Inhibition of metallo beta-lactamase NDM-1 in Klebsiella pneumoniae B68-1 assessed as potentiation of cefepime-induced antibacterial activity by measuring cefepime MIC at 10 ug/ml by agar dilution method (Rvb > 64 ug/ml); summary of the method: as §4
[19] = target: Metallo-beta-lactamase type 2 (Klebsiella pneumoniae) (UniProt C7C422); assay: Inhibition of metallo beta-lactamase NDM-1 in Klebsiella pneumoniae IR43 assessed as potentiation of cefepime-induced antibacterial activity by measuring cefepime MIC at 10 ug/ml by agar dilution method (Rvb > 64 ug/ml); summary of the method: as §4
Escherichia coli [20] = assay: Inhibition of metallo beta-lactamase NDM-1 in Escherichia coli 91N assessed as potentiation of cefepime-induced antibacterial activity by measuring cefepime MIC at 10 ug/ml by agar dilution method (Rvb > 64 ug/ml); summary of the method: as §4
Escherichia coli [21] = assay: Inhibition of metallo beta-lactamase NDM-1 in Escherichia coli S117 assessed as potentiation of meropenem-induced antibacterial activity by measuring meropenem MIC at 10 ug/ml by agar dilution method (Rvb > 64 ug/ml); summary of the method: as §4
Escherichia coli [22] = assay: Inhibition of metallo beta-lactamase NDM-1 in Escherichia coli IR57 assessed as potentiation of meropenem-induced antibacterial activity by measuring meropenem MIC at 10 ug/ml by agar dilution method (Rvb > 64 ug/ml); summary of the method: as §4
[23] = target: Metallo-beta-lactamase type 2 (Klebsiella pneumoniae) (UniProt C7C422); assay: Inhibition of metallo beta-lactamase NDM-1 in Klebsiella pneumoniae B68-1 assessed as potentiation of meropenem-induced antibacterial activity by measuring meropenem MIC at 10 ug/ml by agar dilution method (Rvb > 64 ug/ml); summary of the method: as §4
Escherichia coli [24] = assay: Inhibition of metallo beta-lactamase NDM-1 in Escherichia coli 91N assessed as potentiation of meropenem-induced antibacterial activity by measuring meropenem MIC at 10 ug/ml by agar dilution method (Rvb > 64 ug/ml); summary of the method: as §4

Sequence of Metallo-beta-lactamase type 2 (Klebsiella pneumoniae) (C7C422 whole entry): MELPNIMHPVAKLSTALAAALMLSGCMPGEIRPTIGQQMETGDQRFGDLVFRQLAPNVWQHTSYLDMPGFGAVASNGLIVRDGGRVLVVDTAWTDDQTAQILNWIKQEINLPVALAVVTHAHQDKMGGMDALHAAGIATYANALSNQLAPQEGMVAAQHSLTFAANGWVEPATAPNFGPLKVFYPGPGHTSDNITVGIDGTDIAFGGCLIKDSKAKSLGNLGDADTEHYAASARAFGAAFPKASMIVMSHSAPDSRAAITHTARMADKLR
Sequence of Beta-lactamase OXA-10 (P14489 whole entry): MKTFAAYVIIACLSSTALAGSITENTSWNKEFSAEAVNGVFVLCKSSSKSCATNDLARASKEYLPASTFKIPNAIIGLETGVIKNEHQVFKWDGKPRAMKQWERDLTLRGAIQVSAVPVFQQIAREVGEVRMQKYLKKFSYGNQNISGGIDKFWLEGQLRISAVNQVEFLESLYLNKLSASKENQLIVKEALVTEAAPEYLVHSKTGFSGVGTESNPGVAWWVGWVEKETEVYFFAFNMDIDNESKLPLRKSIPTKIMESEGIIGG

IC50 [1] | IC50 [2] | SMILES | IC50 [7] | IC50 [9] | IC50 [10] | IC50 [11] | IC50 [12] | IC50 [13] | IC50 [14] | further results
0.085 µM | > 100 µM | NCc1ccc(C(=O)N[C@H]2Cc3cccc(C(=O)O)c3OB2O)cc1 | – | – | – | – | – | – | – | IC50 (Beta-lactamase OXA-10): 5.1 µM; IC50 [3]: 1 µM; IC50 [4]: 0.029 µM; IC50 [5]: 0.12 µM; IC50 [6]: 2.6 µM
398 µM | 631 µM | O=C(O)C[C@@H]1CC[C@H](NC(=O)Cc2cccs2)B(O)O1 [VABORBACTAM] | 126 µM | 316 µM | 336 µM | 5 µM | > 400 µM | > 400 µM | 32 µM | IC50 [8]: 631 µM

SMILES | IC50 [1] | IC50 [2] | IC50 [7] | IC50 [9] | IC50 [10] | IC50 [11] | IC50 [12] | IC50 [13] | IC50 [14] | further results
NCCN[C@H]1CC[C@H](CC(=O)N[C@H]2Cc3cccc(C(=O)O)c3OB2O)CC1 | – | 2.51 µM | 2.51 µM | 0.0005 µM | > 10 µM | 0.301 µM | 0.234 µM | 0.645 µM | 2.39 µM | IC50 [15]: 0.537 µM; inhibition (Bacteria): Active; MIC (Escherichia coli [16]): 16 mg/L; MIC (Escherichia coli [17]): 8 mg/L; MIC [18]: 0.5 mg/L; MIC [19]: 0.5 mg/L; MIC (Escherichia coli [20]): 4 mg/L; MIC (Escherichia coli [21]): 1 mg/L; MIC (Escherichia coli [22]): 0.5 mg/L; MIC [23]: 0.5 mg/L; MIC (Escherichia coli [24]): 0.125 mg/L
